Laboratory results reported in ChEMBL document CHEMBL4118110, “The identification of inhibitory compounds of Rickettsia prowazekii methionine aminopeptidase for antibacterial applications” (Bioorg Med Chem Lett, 2018).

Assays:
[1] = (§1) Inhibition of Rickettsia prowazekii N-terminal His6-tagged methionine aminopeptidase 1 expressed in Escherichia coli DLB3 Rosetta cells at 10 uM using Met-AMC as substrate preincubated for 1 hr followed by 30 mins incubation after substrate addition measured after 90 mins in presence of MnCl2 by fluorescence assay relative to control
How it was run: (§2)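 Recombinant R. prowazekii MetAP with Mn(II) as the metal cofactor. Met-AMC substrate; release of free AMC is followed by fluorescence (excitation 360 nm, emission 460 nm). Activity is the slope of fluorescence versus time, compared with an uninhibited control.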

[2] = as §1, with “cells” for “cells at 10 uM”, “assay” for “assay relative to control”; how it was run: as §2
[3] = Solubility of the compound; assay type: physicochemical

Row | Structure (SMILES) | inhibition [1] [%] | IC50 [2] [µM] | solubility [3]
1 | COc1ccc2c(C)c(C(=O)O)[nH]c2c1 | 28 to 80 | 3.7 | –
2 | O=C(O)c1cc(-c2ccccc2)on1 | 80 to 82 | 1.4 | –
3 | CCCCn1cnc2sc(C(=O)O)c(C)c2c1=O | 46 to 54 | 3.1 | –
4 | CCCNC(=O)c1cc(-c2ccccn2)nc2ccccc12 | – | – | Insoluble
5 | Cc1csc(-c2ccccn2)n1 | 85 to 89 | 1.1 | –
6 | Cc1ccc(C(=O)CSc2nnc(C)[nH]2)c(C)c1 | 54 to 68 | 0.4 | –
7 | O=C(O)c1cc(-c2ccc(Cl)cc2)n[nH]1 | – | – | Insoluble
8 | NCc1nnnn1-c1cccc(Br)c1 | – | – | Insoluble
9 | CNS(=O)(=O)c1ccc(C(=O)O)o1 | 43 to 91 | 0.27 | –
10 | CC(=O)Nc1ccc(C(=O)CSc2nnc(N)[nH]2)cc1 | 89 | 10 | –
11 | C=CCNC(=O)c1cc(-c2ccccn2)nc2ccccc12 | – | – | Insoluble
12 | O=C(O)c1cc2ccc(F)cc2oc1=O | 23 to 78 | 8.3 | –
13 | Nc1nnc(SCc2cccc3ccccc23)[nH]1 | 74 to 83 | 5 | –
